# In ChEMBL document CHEMBL5724801, “EUbOPEN Chemogenomics Library - Multiplex” (2024):
# “And” between values parts separate entries of the source, which are not always exact repeats. Equal values may be shown once.
# System: Fibroblast
# Experiment: Multiplex assay against human fibroblast
# Assay type: toxicity, cell-based
# Details: 12 h, 1 µM, compound concentration 1 uM
# Outline: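 On a CQ1 microscope at 37°C and 5% CO2, live cells were imaged after compound addition. They had been stained at seeding with Hoechst33342, BioTracker Green Microtubule Cytoskeleton Dye, MitoTracker Red and Annexin V Alexa Fluor 680. CellPathfinder machine-learning gating assigned cells to Hoechst high-intensity objects or normal cells, normal cells to healthy, pyknosed or fragmented nuclei, and pyknosed cells to mitotic or apoptotic. Tubulin, mitochondrial-mass and membrane-permeability phenotypes are per cents of healthy-nucleus cells.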
Structure (SMILES),Population Apoptotic (%),Population Fragmented Nuclei (%),Population Healthy Nuclei (%),Population Hoechst High Intensity Objects (%),Population Mitochondria Different-Phenotype (%),Population Mitotic Cells (%),Population Normal (%),Population Pyknosed Nuclei (%),Population Tubulin-Different-Phenotype (%),Total Cell Count
Cn1ncnc1COc1nn2c(-c3cc(F)ccc3F)nnc2cc1C(C)(C)C,5.08% and 12.9%,11.68% and 7.25%,58.38% and 76.68%,0%,6.09% and 8.11%,94.92% and 87.1%,100%,29.95% and 16.06%,13.04% and 21.62%,197 and 193
O=C1CSC(=O)N1C(CCc1ccncc1)COc1ccc(-c2cccc([N+](=O)[O-])c2)cc1 (stereo unspecified),15.94% and 18.18%,10.47% and 7.01%,49.42% and 67.29%,0%,17.65% and 14.58%,84.06% and 81.82%,100%,40.12% and 25.7%,45.88% and 47.22%,172 and 214

# Same assay, conditions: 12 h, 1 µM, compound concentration 1 uM
row,Structure (SMILES),Population Membrane Permeable-Phenotype (%)
1,O=C1CSC(=O)N1C(CCc1ccncc1)COc1ccc(-c2cccc([N+](=O)[O-])c2)cc1 (stereo unspecified),7.06% and 9.03%

# Same assay, conditions: 12 h, 10 µM, compound concentration 10 uM
Structure (SMILES),Population Apoptotic (%),Population Healthy Nuclei (%),Population Hoechst High Intensity Objects (%),Population Mitochondria Different-Phenotype (%),Population Mitotic Cells (%),Population Normal (%),Population Pyknosed Nuclei (%),Population Tubulin-Different-Phenotype (%),Total Cell Count,Population Fragmented Nuclei (%)
Cn1ncnc1COc1nn2c(-c3cc(F)ccc3F)nnc2cc1C(C)(C)C,6.76% and 16.22%,51.12% and 80%,0%,14.04% and 8.67%,93.24% and 83.78%,100%,33.18% and 15.1%,35.96% and 51.02%,223 and 245,–
O=C1CSC(=O)N1C(CCc1ccncc1)COc1ccc(-c2cccc([N+](=O)[O-])c2)cc1 (stereo unspecified),20.34% and 45%,42.25% and 60.3%,0%,43.33% and 52.5%,79.66% and 55%,100%,41.55% and 30.15%,71.67% and 99.17%,142 and 199,16.2% and 9.55%

# Same assay, conditions: 12 h, 10 µM, compound concentration 10 uM
row,Structure (SMILES),Population Membrane Permeable-Phenotype (%)
1,O=C1CSC(=O)N1C(CCc1ccncc1)COc1ccc(-c2cccc([N+](=O)[O-])c2)cc1 (stereo unspecified),16.67% and 33.33%

# Same assay, conditions: 24 h, 1 µM, compound concentration 1 uM
Structure (SMILES),Population Fragmented Nuclei (%),Population Healthy Nuclei (%),Population Hoechst High Intensity Objects (%),Population Mitochondria Different-Phenotype (%),Population Mitotic Cells (%),Population Normal (%),Population Pyknosed Nuclei (%),Population Tubulin-Different-Phenotype (%),Total Cell Count,Population Apoptotic (%)
Cn1ncnc1COc1nn2c(-c3cc(F)ccc3F)nnc2cc1C(C)(C)C,8.72% and 5.03%,67.89% and 83.42%,0%,1.35% and 7.23%,94.12% and 60.87%,100%,23.39% and 11.56%,10.14% and 19.28%,218 and 199,–
O=C1CSC(=O)N1C(CCc1ccncc1)COc1ccc(-c2cccc([N+](=O)[O-])c2)cc1 (stereo unspecified),15.38% and 8.89%,63.19% and 75.11%,0%,13.04% and 14.79%,87.18% and 77.78%,100%,21.43% and 16%,32.17% and 39.05%,182 and 225,12.82% and 22.22%

# Same assay, conditions: 24 h, 1 µM, compound concentration 1 uM
row,Structure (SMILES),Population Membrane Permeable-Phenotype (%)
1,O=C1CSC(=O)N1C(CCc1ccncc1)COc1ccc(-c2cccc([N+](=O)[O-])c2)cc1 (stereo unspecified),5.22% and 7.69%

# Same assay, conditions: 24 h, 10 µM, compound concentration 10 uM
Structure (SMILES),Population Apoptotic (%),Population Fragmented Nuclei (%),Population Healthy Nuclei (%),Population Hoechst High Intensity Objects (%),Population Mitochondria Different-Phenotype (%),Population Mitotic Cells (%),Population Normal (%),Population Pyknosed Nuclei (%),Population Tubulin-Different-Phenotype (%),Total Cell Count
Cn1ncnc1COc1nn2c(-c3cc(F)ccc3F)nnc2cc1C(C)(C)C,13.24% and 17.24%,8.07% and 9.51%,61.43% and 79.47%,0%,11.68% and 10.05%,86.76% and 82.76%,100%,30.49% and 11.03%,45.99% and 56.46%,223 and 263
O=C1CSC(=O)N1C(CCc1ccncc1)COc1ccc(-c2cccc([N+](=O)[O-])c2)cc1 (stereo unspecified),30.56% and 30.23%,18.75% and 10.08%,56.25% and 71.85%,0%,43.21% and 52.05%,69.44% and 69.77%,100%,25% and 18.07%,86.42% and 97.08%,144 and 238

# Same assay, conditions: 24 h, 10 µM, compound concentration 10 uM
row,Structure (SMILES),Population Membrane Permeable-Phenotype (%)
1,O=C1CSC(=O)N1C(CCc1ccncc1)COc1ccc(-c2cccc([N+](=O)[O-])c2)cc1 (stereo unspecified),9.88% and 12.87%

# Same assay, conditions: 48 h, 1 µM, compound concentration 1 uM
Structure (SMILES),Population Fragmented Nuclei (%),Population Healthy Nuclei (%),Population Hoechst High Intensity Objects (%),Population Mitochondria Different-Phenotype (%),Population Mitotic Cells (%),Population Normal (%),Population Pyknosed Nuclei (%),Total Cell Count,Population Apoptotic (%),Population Membrane Permeable-Phenotype (%)
Cn1ncnc1COc1nn2c(-c3cc(F)ccc3F)nnc2cc1C(C)(C)C,7.91% and 5.24%,84.58% and 83.81%,0%,12.15% and 3.41%,68.42% and 91.3%,100%,7.51% and 10.95%,253 and 210,–,–
O=C1CSC(=O)N1C(CCc1ccncc1)COc1ccc(-c2cccc([N+](=O)[O-])c2)cc1 (stereo unspecified),11.27% and 8.23%,81.86% and 77.49%,0%,16.17% and 5.59%,78.57% and 78.79%,100%,6.86% and 14.29%,204 and 231,21.43% and 21.21%,1.2% and 3.91%

# Same assay, conditions: 48 h, 1 µM, compound concentration 1 uM
row,Structure (SMILES),Population Tubulin-Different-Phenotype (%)
1,O=C1CSC(=O)N1C(CCc1ccncc1)COc1ccc(-c2cccc([N+](=O)[O-])c2)cc1 (stereo unspecified),25.75% and 37.99%

# Same assay, conditions: 48 h, 10 µM, compound concentration 10 uM
Structure (SMILES),Population Apoptotic (%),Population Fragmented Nuclei (%),Population Healthy Nuclei (%),Population Hoechst High Intensity Objects (%),Population Mitochondria Different-Phenotype (%),Population Mitotic Cells (%),Population Normal (%),Population Pyknosed Nuclei (%),Population Tubulin-Different-Phenotype (%),Total Cell Count
Cn1ncnc1COc1nn2c(-c3cc(F)ccc3F)nnc2cc1C(C)(C)C,23.08% and 30.77%,10.08% and 8.8%,78.99% and 86%,0%,8.51% and 7.44%,76.92% and 69.23%,100%,10.92% and 5.2%,38.3% and 59.07%,238 and 250
O=C1CSC(=O)N1C(CCc1ccncc1)COc1ccc(-c2cccc([N+](=O)[O-])c2)cc1 (stereo unspecified),–,15.87% and 12.5%,73.02% and 80.83%,0%,35.51% and 19.59%,61.9% and 87.5%,100%,11.11% and 6.67%,84.06% and 98.45%,189 and 240

# Same assay, conditions: 48 h, 10 µM, compound concentration 10 uM
row,Structure (SMILES),Population Membrane Permeable-Phenotype (%)
1,O=C1CSC(=O)N1C(CCc1ccncc1)COc1ccc(-c2cccc([N+](=O)[O-])c2)cc1 (stereo unspecified),13.04% and 19.07%
